CSN inh = inhibitors of human CSN-mediated cullin deneddylation; inhibition, % at 12.5 µM; Purified CSN, SCF-Nedd8-OG deneddylation, fluorescence polarization; Q92905; AID 651999; 0.38% of 360,000 active;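 active means pattern-corrected inhibition above about 35%, with an unprinted fluorescence ratio check between 0.5 and 1.5, limit read from the data, passing the limit was not always enough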;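 further: 0% = enzyme with substrate and 100% = substrate without enzyme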
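Detection – fluorescence polarization · System – HEK293T-derived human Csn5 enzyme · Controls – substrate-only high control, full reaction low control · Timing – 90 min, room temperature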
PP1 inh = counter-screen for PP5 inhibitors: inhibitors of human PP1-alpha. purified PP1alpha, OMFP fluorescence. inhibition, % at 6.7 µM. 0.9% of 320,000 active;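 active means inhibition above the mean inhibition of all tested compounds plus 3 SD, computed separately for each screening campaign, cut at about 15% in these data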
Rpn11 inh = blocks the human proteasome subunit Rpn11 | 0.59% of 360,000 active | human 26S proteasome, Ub4-pepOG fluorescence polarization; 20S core pre-blocked with epoxomicin | O00487 | inhibition, % at 20 µM;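 active means inhibition at 20 µM, scaled to each plate's controls, above about 33%, limit read from the data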
NadD block = NadD (S. aureus) enzyme inhibition. 0.78% of 360,000 active. AID 602399. purified NadD enzyme, colorimetric absorbance read-out. inhibition, % at 20 µM; in the data active means inhibition above about 26%
TPT1 inhibitor = C. albicans TPT1 enzyme inhibition. recombinant caTPT1, FP RNA substrate dephosphorylation. AID 1962. inhibition, % at 5 µM. 0.81% of 300,000 active;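 active means inhibition above the mean of all tested compounds plus 3 SD, set per screening campaign, cut at about 24% in these data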;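 further: plate controls were DMSO alone for no effect and ferristatin control at 100 nM for full effect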
HNF4A DNA FP = change in binding of human HNF4 alpha to DNA; P41235; HNF4a-FITC DNA binding, fluorescence polarization, 1 h; activity change, % at 10 µM; 0.3% of 360,000 active; AID 1224865; in the data active means activity change above about 30%, passing the limit was not always enough
PP1 confirm = human PP1 phosphatase inhibition, confirmation | shares compounds with PP1 inh | purified PP1alpha, OMFP substrate fluorescence | inhibition, % at 6.7 µM | 52% of 1,900 active;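 active means mean PP1 inhibition above a set limit taken from the earlier primary screen, cut at about 15% in these data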
PP5 counter = inhibits human PP5 phosphatase in PP1 counter-screen; shares compounds with PP1 inh; purified PP5c, OMFP fluorescence; inhibition, % at 6.7 µM; 4% of 1,900 active; AID 2360;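 active means mean PP5 inhibition over triplicate wells above about 9.5% taken from the earlier PP1 screen, limit read from the data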
Rpn11 confirm = confirmation of human proteasome Rpn11 inhibitors; 29% of 1,900 active; shares compounds with Rpn11 inh; purified human 26S proteasome, Ub4-pepOG fluorescence polarization; proteasome pretreated with epoxomicin; inhibition, % at 20 µM
MMP-2 counter-1 = counter-screen for RPN11 inhibitors: inhibition of human MMP-2; recombinant MMP-2, FRET peptide cleavage fluorescence; shares compounds with Rpn11 inh; inhibition, % at 20 µM; 4% of 1,900 active; AID 602330;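 further: human MMP-2 activated beforehand with APMA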
Thrombin FP = counter-screen for RPN11 inhibitors: inhibition of bovine thrombin. shares compounds with Rpn11 inh. bovine thrombin cleavage of Ub4-pepOG, fluorescence polarization. inhibition, % at 20 µM. 13% of 1,900 active;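 active means mean inhibition at least 40% at 20 µM, or signal 3 deviations below plate average, so some actives read negative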;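 further: plate controls were thrombin with DMSO for no effect and buffer wells lacking thrombin for full effect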
Target sequence (P00735 whole entry, looked up): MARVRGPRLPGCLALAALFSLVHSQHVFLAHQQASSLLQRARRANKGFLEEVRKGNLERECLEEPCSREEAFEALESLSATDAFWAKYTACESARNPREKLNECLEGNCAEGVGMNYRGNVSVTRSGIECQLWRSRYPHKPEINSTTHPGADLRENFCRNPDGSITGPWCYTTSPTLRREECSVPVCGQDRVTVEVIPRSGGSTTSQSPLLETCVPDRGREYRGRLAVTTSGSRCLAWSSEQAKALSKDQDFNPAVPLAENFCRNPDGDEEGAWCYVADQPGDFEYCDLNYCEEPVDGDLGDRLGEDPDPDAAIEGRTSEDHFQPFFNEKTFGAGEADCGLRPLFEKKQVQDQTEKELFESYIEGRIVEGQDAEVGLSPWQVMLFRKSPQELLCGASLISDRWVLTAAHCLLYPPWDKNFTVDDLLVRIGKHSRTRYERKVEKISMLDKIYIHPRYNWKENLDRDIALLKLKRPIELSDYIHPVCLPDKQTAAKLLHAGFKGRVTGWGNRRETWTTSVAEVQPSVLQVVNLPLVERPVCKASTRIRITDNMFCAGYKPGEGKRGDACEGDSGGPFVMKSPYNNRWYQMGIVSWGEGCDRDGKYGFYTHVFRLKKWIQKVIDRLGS
NadD inh conf = NadD (S. aureus) inhibition, single concentration confirmation. inhibition, % at 20 µM. 13% of 2,000 active. purified S. aureus NadD, colorimetric enzyme assay. AID 624309. shares compounds with NadD block; in the data active means inhibition mostly above about 42%, no sharp cut-off; inactive means mostly below about 42%
CSN deneddyl val = validation of inhibitors of human CSN-mediated cullin deneddylation. shares compounds with CSN inh. Csn5 deneddylation of SCF-Nedd8OG, fluorescence polarization, 90 min. inhibition, % at 16.6 µM. 62% of 540 active. AID 720654; in the data active means inhibition above about 50%;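 further: 0% = DMSO with enzyme and 100% = no enzyme wells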
MMP-2 counter-2 = blocks human MMP-2 in a CSN deneddylation counter-screen; shares compounds with CSN inh; recombinant MMP-2, FRET substrate fluorescence, 60 min; inhibition, % at 16.6 µM; AID 720655; 33% of 540 active;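 active means corrected plate-normalized z-score of 5 or more, or -5 or less, or inhibition of 15% or more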;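 further: plate controls were DMSO wells with enzyme for no effect and buffer wells lacking MMP-2 for full effect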
Thrombin cntr = thrombin (bovine) inhibition, counter-screen for CSN hits; 49% of 540 active; AID 720656; shares compounds with CSN inh; inhibition, % at 16.6 µM; bovine thrombin cleavage of Ub4-pepOG, fluorescence polarization;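 active means inhibition at or above a set limit, with a fluorescence interference ratio between 0.5 and a set maximum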
HNF4A confirm = change in binding of human HNF4 alpha to DNA, retest; shares compounds with HNF4A DNA FP; HNF4A-FITC DNA binding, fluorescence polarization, 1 h; activity change, % at 12.5 µM; 99% of 210 active; AID 1224897; call rule not given here
An asterisk follows results filed as active; i = inactive; . = no result shown; ! = not active in a repeat. Sampled rows, rich in hits. Any-hit rate of the full collection: about 2.7%. Unless noted, no stated cut-off is given here; in the data, active means inhibition above about 40%; inactive means the rest.

SMILES | CSN inh | PP1 inh | Rpn11 inh | NadD block | TPT1 inhibitor | HNF4A DNA FP | Rpn11 confirm | MMP-2 counter-1 | Thrombin FP | others
Cc1cc(Br)cc2c(C(=O)Nc3c(C)n(C)n(-c4ccccc4)c3=O)cc(-c3cccs3)nc12 | 5 | 9 | 6 | 30* | -3 | -1 | . | . | . | NadD inh conf=10
CCN1/C(=C/C(C)=C/c2sc3ccccc3[n+]2CC)Sc2ccccc21 | 77* | 23* | 121* | 3 | -41 | 197* | . | . | . | PP1 confirm=3;PP5 counter=10;CSN deneddyl val=22;MMP-2 counter-2=50*!;Thrombin cntr=113*
CC(=O)Nc1ccc(NC(=O)CSc2ccc(-c3ccc4c(c3)OCO4)nn2)cc1 | 2 | 0 | 5 | 12 | 2 | -1 | . | . | .
O=C1c2cccc3cccc(c23)C(=O)N1c1ccc2ncccc2c1 | 30 | 23* | 136* | 2 | 5 | -4 | 41* | 37 | -8 | PP1 confirm=6;PP5 counter=-2
O=c1c(Cl)c(N/N=C/c2ccc(Cl)cc2)cnn1-c1ccccc1 | 28 | 29* | 115* | 1 | -1 | 39* | 17 | -15 | 2 | PP1 confirm=21*;PP5 counter=-1;HNF4A confirm=45*
COc1cc(Cl)c(C)cc1NC(=O)c1ccc2c(SCC(=O)O)c3c(nc2c1)CCCC3 | 2 | 12 | 4 | 12 | 2 | -8 | . | . | .
CCOC(=O)c1ccc(N2CSC3=C(C#N)C(c4cccs4)CC(=O)N3C2)cc1 (centres undefined) | -1 | -2 | 4 | -6 | 0 | -4 | . | . | .
COc1cc(N(C)C)ccc1C=c1c2ccccc2n2c1cc(-c1ccccc1)[n+]2C | 71* | . | 115* | 13 | . | 176 | 98* | -84 | 82* | CSN deneddyl val=-15;MMP-2 counter-2=73*;Thrombin cntr=57*
N#Cc1c(N2CCCC(O)C2)nc(N)c2c(N)nc3c(c12)CC(=O)N3C12CC3CC(CC(C3)C1)C2 (centres undefined) | 52* | 19* | 28 | 57* | 7 | 28 | . | . | . | PP1 confirm=9;PP5 counter=57*;CSN deneddyl val=93*;MMP-2 counter-2=4;Thrombin cntr=-43
Cc1noc(/C=C/c2ccco2)c1S(=O)(=O)N1CCC(C(=O)NC(C)c2ccccc2)CC1 (centres undefined) | 5 | 5 | 52* | 8 | 5 | 21 | 0 | -37 | -2
COC(=O)c1ccc(COc2ccc(/C=C(\C#N)c3nc4ccccc4[nH]3)cc2OC)o1 | 57* | 4 | 138* | 18 | 3 | 26 | 127* | -150 | 90* | CSN deneddyl val=-68;MMP-2 counter-2=-5;Thrombin cntr=41*
Cc1cc(C)c2nc(N3C(=O)C(O)=C(C(=O)c4ccco4)C3c3ccco3)sc2c1 (centres undefined) | 35* | 32* | 39* | 39* | 5 | -15 | 34 | 10 | 37 | PP1 confirm=31*;PP5 counter=1;NadD inh conf=46;MMP-2 counter-2=10;Thrombin cntr=-6
CNC(=S)NNC(=O)c1oc2nc(-c3ccccc3)cc(C)c2c1N | -5 | 0 | 18 | 2 | 0 | 1 | . | . | .
COc1ccc(C2C(C(=O)c3ccc(C)o3)=C(O)C(=O)N2c2cc(C)on2)cc1OC (centres undefined) | 2 | -3 | -1 | 4 | 1 | -2 | . | . | .
COc1cccc(CNC(=O)c2cccc(S(=O)(=O)N3CCN(C)CC3)c2)c1 | 4 | -3 | -20 | 10 | -5 | 5 | . | . | .
CCCCC[C@@H]1C=C(C(=O)O)[C@H](c2ccc(Br)cc2)N1S(=O)(=O)c1ccc(C)cc1 | 8 | . | 10 | 10 | . | 0 | . | . | .
O=C(O)CCCCCN1C(=O)/C(=C/c2cn(-c3ccccc3)nc2-c2cccs2)SC1=S | 92* | . | 51* | 31* | . | -4 | 84* | -18 | 48* | CSN deneddyl val=82*;MMP-2 counter-2=-6;Thrombin cntr=22*
Clc1cccc(CNc2nc(-c3cccnc3)nc3ccccc23)c1 | 6 | . | 54* | 3 | . | 5 | 4 | -60 | -17
Cc1[nH]n2c(=O)cc(-c3ccc([N+](=O)[O-])cc3)nc2c1-c1ccccc1 | -2 | 45* | 10 | 34* | -1 | 0 | . | . | . | PP1 confirm=35*;PP5 counter=2;NadD inh conf=51*
C=CCn1c(SCC(=O)Nc2cccc(S(N)(=O)=O)c2)nnc1C1CCCCC1 | 0 | -2 | 5 | 0 | . | 7 | . | . | .
COc1ccc(NC(=O)C2(c3ccccc3)CCCC2)cc1 | 2 | 1 | -3 | -4 | -3 | 0 | . | . | .
Cc1sc2nc(CSc3ccc([N+](=O)[O-])c(C(F)(F)F)c3)[nH]c(=O)c2c1C | 8 | 27* | 41* | 12 | 22 | 21 | 20 | -40 | -13 | PP1 confirm=9;PP5 counter=-2
CCOC(=O)c1cc(-c2ccc(N3CCOCC3)cc2)nn1-c1ccccc1 | -17 | 9 | 6 | -5 | -1 | -4 | . | . | .
C#CCn1c(=NC(=O)c2sc3ccccc3c2Cl)sc2cc(S(N)(=O)=O)ccc21 | -1 | 28* | 0 | 39* | 4 | -3 | . | . | . | PP1 confirm=34*;PP5 counter=-5;NadD inh conf=-7
CCN(CC)c1ccc(N)cc1 | 15 | 3 | 98* | 7 | . | 47* | 42* | -8 | 26
CC1(C)CC(=O)C(N=Nc2ccc(-c3ccccc3)cc2)=C(O)C1 | 24 | -2 | 48* | 0 | 8 | 33 | 24 | -27 | -12
CC(C)S(=O)(=O)C1=NSC2=NC(=O)/C(=C\c3ccc(-c4cccc(C(=O)O)c4)o3)C(=N)N21 | 15 | . | 69* | 2 | . | 24 | 30 | 0 | 21

Assay outcomes from PubChem BioAssay.
